How the values were obtained:
CCRF-CEM = test: Cytotoxicity against human CCRF-CEM cells after 72 hrs by XTT assay; format: functional, cell-based
Procedure, shortened: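 CCRF-CEM T-ALL cells incubated with compound for 72 h. XTT with phenazine methosulfate then added for 6 h at 37 °C, absorbance read at 450 and 630 nm. IC50 from six or seven concentrations by median-effect analysis; mean ± STDEV, n = 3.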

PC-3 = test: Cytotoxicity against human PC3 cells after 72 hrs by Alamar blue assay; format: functional, cell-based; conditions: PC-3, 72 h
Procedure, shortened: (§1)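 Cells exposed to compound for 72 h, then Alamar blue added with a further 10−12 h at 37 °C and a spectrophotometric read. IC50 from six or seven concentrations by median-effect analysis; mean ± STDEV, n = 3. CL141T is a line derived from a patient lung tumor passaged as a SCID mouse xenograft.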

HCT-116 = test: Cytotoxicity against human HCT116 cells after 72 hrs by Alamar blue assay; format: functional, cell-based; conditions: HCT-116, 72 h; procedure, shortened: as §1
[1] = Cytotoxicity against human OECM1 cells after 72 hrs by Alamar blue assay; format: functional, cell-based; conditions: OECM1, 72 h; procedure, shortened: as §1
[2] = Cytotoxicity against human CL141T cells after 72 hrs by Alamar blue assay; format: functional, cell-based; procedure, shortened: as §1
MX1 = test: Cytotoxicity against human MX1 cells after 72 hrs by SRB assay; format: functional, cell-based; conditions: MX1, 72 h
[3] = Cytotoxicity against human KB-VIN10 cells after 72 hrs by Alamar blue assay; conditions: KB-VIN10, 72 h
[4] = Resistance factor, ratio of IC50 for human KB-VIN10 cells to IC50 for human KB cells; format: functional
KB = test: Cytotoxicity against human KB cells after 72 hrs by Alamar blue assay
[5] = Cytotoxicity against human H460 cells after 72 hrs by Alamar blue assay; format: functional, cell-based; conditions: NCI-H460, 72 h; procedure, shortened: as §1
HT-29 = test: Cytotoxicity against human HT-29 cells after 72 hrs by Alamar blue assay; format: functional, cell-based; conditions: HT-29, 72 h; procedure, shortened: as §1
A549 = test: Cytotoxicity against human A549 cells after 72 hrs by Alamar blue assay; format: functional, cell-based; conditions: A549, 72 h; procedure, shortened: as §1
[6] = Cytotoxicity against human HEL299 cells; format: cell-based; conditions: HEL 299
MES-SA = test: Resistance factor, ratio of IC50 for human MES-SA/Dx5 cells to IC50 for human MES-SA cells; format: functional
[7] = Cytotoxicity against human MES-SA/Dx5 cells after 72 hrs by Presto Blue assay; format: functional, cell-based; conditions: MES-SA/Dx5, 72 h
Procedure, shortened: (§2)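 MES-SA and doxorubicin-resistant MES-SA/dx5 cells exposed for 72 h, then PrestoBlue added for 3 h at 37 °C, absorbance read at 570 and 600 nm. IC50 by median-effect analysis of six or seven concentrations; mean ± STDEV of three to six independent experiments.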

[8] = Cytotoxicity against human MES-SA cells after 72 hrs by Presto Blue assay; format: functional, cell-based; procedure, shortened: as §2

| Compound | IC50 (CCRF-CEM) | IC50 (PC-3) | IC50 (HCT-116) | IC50 [1] | IC50 [2] | also measured |
| --- | --- | --- | --- | --- | --- | --- |
| Cn1c2c(c3ccccc31)Cc1c(CO)c(CO)c(-c3ccc(F)c(Cl)c3)n1C2 | 14.4 µM |  |  |  |  |  |
| CCNC(=O)OCc1c(COC(=O)NCC)c2n(c1CC)Cc1c(c3ccccc3n1C)C2 | 0.16 µM | 5 µM | 1.8 µM | 3.9 µM | 2.85 µM |  |
| COc1ccc(-c2c(CO)c(CO)c3n2Cc2c(c4ccccc4n2C)C3)cc1 | 1.3 µM |  |  |  |  |  |
| Cn1c2c(c3ccccc31)Cc1c(CO)c(CO)c(-c3ccccc3)n1C2 | 1.17 µM |  |  |  |  |  |
| Cn1c2c(c3ccccc31)Cc1c(CO)c(CO)c(-c3ccc(Cl)cc3)n1C2 | 4.58 µM | 12.9 µM | 17.5 µM | 17.2 µM | 23.8 µM | IC50 (MX1): 11.3 µM |
| COc1cc(-c2c(CO)c(CO)c3n2Cc2c(c4ccccc4n2C)C3)cc(OC)c1OC | 4.45 µM |  |  |  |  |  |
| Cc1c(CO)c(CO)c2n1Cc1c(c3ccccc3n1Cc1ccccc1)C2 | 0.29 µM | 4.52 µM |  | 4.17 µM | 2.76 µM |  |
| CCc1c(COC(=O)NC(C)C)c(COC(=O)NC(C)C)c2n1Cc1c(c3ccccc3n1C)C2 | 0.16 µM | 2.1 µM | 2.22 µM | 2.02 µM | 2.66 µM |  |
| CC[C@]1(O)C[C@H]2CN(CCc3c([nH]c4ccccc34)[C@@](C(=O)OC)(c3cc4c(cc3OC)N(C=O)[C@H]3[C@@](O)(C(=O)OC)[C@H](OC(C)=O)[C@]5(CC)C=CCN6CC[C@]43[C@@H]65)C2)C1 [VINCRISTINE] |  |  |  |  |  | IC50 [3]: 0.303 µM; Ratio IC50 [4]: 143.7; IC50 (KB): 0.00211 µM |
| CCNC(=O)OCc1c(COC(=O)NCC)c(-c2ccc(OC)cc2)n2c1Cc1c(n(C)c3ccccc13)C2 | 0.1 µM | 8.3 µM | 7.1 µM | 6.15 µM | 8.13 µM |  |
| COc1ccc(-c2c(COC(=O)NC(C)C)c(COC(=O)NC(C)C)c3n2Cc2c(c4ccccc4n2C)C3)cc1 | 0.12 µM | 6.84 µM | 5.93 µM | 4.17 µM | 4 µM | IC50 [5]: 9.52 µM |
| CCNC(=O)OCc1c(COC(=O)NCC)c(-c2ccc(F)c(Cl)c2)n2c1Cc1c(n(C)c3ccccc13)C2 | 1.8 µM |  |  |  |  |  |
| Cc1c(COC(=O)NC(C)C)c(COC(=O)NC(C)C)c2n1Cc1c(c3ccccc3n1C)C2 | 0.03 µM | 3.03 µM | 1.26 µM | 1.45 µM | 2.43 µM | IC50 (HT-29): 10.8 µM; IC50 (MX1): 0.25 µM; IC50 (A549): 3.81 µM |
| COc1ccc(-c2c(CO)c(CO)c3n2Cc2c(c4ccccc4n2C)C3)cc1OC | 0.96 µM | 37.9 µM |  | 37.2 µM | 33.1 µM |  |
| CCNC(=O)OCc1c(COC(=O)NCC)c(-c2ccc(F)c(F)c2)n2c1Cc1c(n(C)c3ccccc13)C2 | 0.13 µM | 6.76 µM |  | 14.4 µM | 9.61 µM | IC50 [5]: 18.9 µM |
| CCNC(=O)OCc1c(COC(=O)NCC)c(-c2ccc(OC)c(OC)c2)n2c1Cc1c(n(C)c3ccccc13)C2 | 0.3 µM | 8.03 µM |  | 5.29 µM | 11.2 µM |  |
| CCc1c(CO)c(CO)c2n1Cc1c(c3ccccc3n1C)C2 | 0.2 µM | 3.32 µM |  | 2.11 µM | 1.32 µM | IC50 (HT-29): 8.56 µM; IC50 [6]: 4.24 µM; Ratio IC50 (MES-SA): 0.61; IC50 [3]: 1.56 µM; IC50 (A549): 3.15 µM; IC50 [7]: 0.47 µM; Ratio IC50 [4]: 0.79; IC50 (KB): 1.97 µM; IC50 [8]: 0.77 µM |

| Compound | IC50 (CCRF-CEM) | IC50 (PC-3) | IC50 (HCT-116) | IC50 [1] | IC50 [2] | also measured |
| --- | --- | --- | --- | --- | --- | --- |
| CCn1c2c(c3ccccc31)Cc1c(COC(=O)NC(C)C)c(COC(=O)NC(C)C)c(C)n1C2 | 0.14 µM | 3.28 µM | 2.2 µM | 2.27 µM | 1.88 µM | IC50 (HT-29): 6.36 µM; IC50 (A549): 2.64 µM |
| CCNC(=O)OCc1c(COC(=O)NCC)c(-c2ccc(F)cc2)n2c1Cc1c(n(C)c3ccccc13)C2 | 0.39 µM | 14.6 µM |  | 8.6 µM | 12.4 µM |  |
| Cn1c2c(c3ccccc31)Cc1c(CO)c(CO)c(-c3ccc(F)c(F)c3)n1C2 | 7.94 µM |  |  |  |  |  |
| Cc1c(COC(=O)NC(C)C)c(COC(=O)NC(C)C)c2n1Cc1c(c3ccccc3n1Cc1ccccc1)C2 | 0.1 µM | 4.18 µM | 3.92 µM | 4.2 µM | 4.66 µM | IC50 [5]: 7.26 µM |
| CC(C)NC(=O)OCc1c(COC(=O)NC(C)C)c(-c2ccc(F)c(Cl)c2)n2c1Cc1c(n(C)c3ccccc13)C2 | 1.91 µM |  |  |  |  |  |
| CCNC(=O)OCc1c(COC(=O)NCC)c(-c2cc(OC)c(OC)c(OC)c2)n2c1Cc1c(n(C)c3ccccc13)C2 | 0.62 µM |  |  |  |  |  |
| CC(C)NC(=O)OCc1c(COC(=O)NC(C)C)c(-c2ccccc2)n2c1Cc1c(n(C)c3ccccc13)C2 | 0.13 µM | 7.84 µM |  | 4.87 µM | 9.6 µM | IC50 [5]: 4.72 µM |
| CC(C)NC(=O)OCc1c(COC(=O)NC(C)C)c(-c2ccc(Cl)cc2)n2c1Cc1c(n(C)c3ccccc13)C2 | 0.44 µM | 13.1 µM | 9.28 µM | 12.7 µM | 14 µM | IC50 (MX1): 12.4 µM |
| CCNC(=O)OCc1c(COC(=O)NCC)c2n(c1C)Cc1c(c3ccccc3n1Cc1ccccc1)C2 | 0.14 µM | 5.05 µM | 3.84 µM | 5.42 µM |  | IC50 [5]: 8.31 µM |
| COc1cc(-c2c(COC(=O)NC(C)C)c(COC(=O)NC(C)C)c3n2Cc2c(c4ccccc4n2C)C3)cc(OC)c1OC | 0.95 µM |  |  |  |  |  |
| CCNC(=O)OCc1c(COC(=O)NCC)c(-c2ccccc2)n2c1Cc1c(n(C)c3ccccc13)C2 | 0.23 µM | 9.13 µM |  | 5.19 µM | 10.5 µM |  |
| Cn1c2c(c3ccccc31)Cc1c(CO)c(CO)c(-c3ccc(F)cc3)n1C2 | 1.46 µM |  |  |  |  |  |
| CC(C)NC(=O)OCc1c(COC(=O)NC(C)C)c(-c2ccc(F)c(F)c2)n2c1Cc1c(n(C)c3ccccc13)C2 | 0.44 µM | 34.2 µM |  | 15.2 µM | 18.3 µM |  |
| CCNC(=O)OCc1c(COC(=O)NCC)c(-c2ccc(Cl)cc2)n2c1Cc1c(n(C)c3ccccc13)C2 | 0.35 µM | 4.95 µM | 1.17 µM | 9.01 µM | 7.88 µM | IC50 (MX1): 1.83 µM |
| COc1cccc2c1C(=O)c1c(O)c3c(c(O)c1C2=O)C[C@@](O)(C(=O)CO)C[C@@H]3O[C@H]1C[C@H](N)[C@H](O)[C@H](C)O1 [DOXORUBICIN] |  |  |  |  |  | Ratio IC50 (MES-SA): 60.52; IC50 [7]: 2.3 µM; IC50 [8]: 0.038 µM |
| COc1ccc(-c2c(COC(=O)NC(C)C)c(COC(=O)NC(C)C)c3n2Cc2c(c4ccccc4n2C)C3)cc1OC | 0.3 µM |  |  |  |  |  |

Reference: ChEMBL document CHEMBL2331340, “Novel antitumor indolizino[6,7-b]indoles with multiple modes of action: DNA cross-linking and topoisomerase I and II inhibition” (J Med Chem, 2013)
